Measurements from ChEMBL document CHEMBL1152677, “Combretastatin-like chalcones as inhibitors of microtubule polymerisation. Part 2: Structure-based discovery of alpha-aryl chalcones” (Bioorg Med Chem, 2009).
pIC50: −log10 of the molar value. Values belong to the compound of their own block, whether it stands above or below them.

Experiments:
[1] = system: K562; test: Antiproliferative activity against human K562 cells after 5 days by MTT assay; assay type: functional, cell-based; details: K562, 120 h
Method in brief: (§1)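 Cells at about 2000 cells/mL (set by doubling time) in RPMI with 10% v/v FCS; compound from DMSO stock, seven twofold serial dilutions plus drug-free control, triplicate wells, 37 °C 5% CO2 for 5 days. MTT (3 mg/mL in PBS) added for 3 h, formazan dissolved in DMSO, OD read at 540 and 690 nm; IC50 derived graphically as percentage of control growth.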

[2] = Inhibition of tubulin assembly by spectrophotometry
Method in brief: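 Tubulin (10–15 μM stock) in 0.1 M Mes, 1 mM EGTA, 0.5 mM MgCl2, pH 6.6, with GTP, compound in DMSO, assembled on cold at 0 °C then moved to 37 °C. Absorbance at 350 nm followed for 30 min against drug/GTP buffer blanks; change in optical density relative to untreated control gives IC50 for assembly inhibition.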

[3] = system: A549; test: Antiproliferative activity against human A549 cells after 5 days by MTT assay; assay type: functional, cell-based; details: A549, 120 h; method in brief: as §1
[4] = system: A2780; test: Antiproliferative activity against human A2780 cells after 5 days by MTT assay; assay type: functional, cell-based; details: A2780, 120 h; method in brief: as §1
[5] = system: K562; test: Cell cycle arrest in human K562 cells assessed as accumulation at G0/G1 phase at 10 uL after overnight incubation by propidium iodide staining-based flow cytometry; assay type: functional
Method in brief: (§2)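 Fixed in cold 1:1 acetone:ethanol, washed in PBS, RNAse treated (37 °C, 15 min), stained with propidium iodide 50 µg/mL; DNA content read by flow cytometry, argon laser excitation 488 nm; percentage of cells per phase versus untreated control.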

[6] = system: K562; test: Cell cycle arrest in human K562 cells assessed as accumulation at S phase at 10 uL after overnight incubation by propidium iodide staining-based flow cytometry; assay type: functional; method in brief: as §2
[7] = system: K562; test: Cell cycle arrest in human K562 cells assessed as accumulation at G2/M phase at 10 uL after overnight incubation by propidium iodide staining-based flow cytometry; assay type: functional; method in brief: as §2
[8] = system: P388; test: Antiproliferative activity against mouse P388 cells after 5 days by MTT assay; assay type: functional, cell-based; details: P388, 120 h; method in brief: as §1
[9] = system: L1210; test: Antiproliferative activity against mouse L1210 cells after 5 days by MTT assay; assay type: functional, cell-based; details: L1210, 120 h; method in brief: as §1
[10] = system: K562; test: Cytotoxicity against human K562 cells; assay type: functional, cell-based
Method in brief: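 K562 cells in RPMI with 10% v/v FCS, at about 2000 cells/mL. Drug in DMSO was serially diluted twofold to give seven concentrations, plus a drug-free control. Cells were plated in triplicate and incubated 5 days at 37 °C, 5% CO2. MTT (3 mg/mL stock) was added for 3 h, formazan dissolved in DMSO, and OD read at 540 and 690 nm. IC50 was found graphically as percent of control growth.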

[11] = Displacement of [3H]colchicine from tubulin
[12] = Inhibition of tubulin assembly by turbidimetry assay

pIC50 [1]: 6.82
Structure (SMILES): COc1ccc(/C=C(/C(=O)c2cc(OC)c(OC)c(OC)c2)c2ccc(N(C)C)cc2)cc1

pIC50 [1]: 5.31
Structure (SMILES): COc1ccc(C(=Cc2ccccc2)C(=O)c2cc(OC)c(OC)c(OC)c2)cc1

pIC50 [1]: 6.10
Structure (SMILES): COc1ccc(C=C(C(=O)c2cc(OC)c(OC)c(OC)c2)c2ccccc2)cc1F

pIC50 [1]: 6.30
Structure (SMILES): COc1ccc(C=C(C(=O)c2cc(OC)c(OC)c(OC)c2)c2ccc(OC)cc2)cc1

pIC50 [1]: 6.12
Structure (SMILES): COc1ccc(C=C(C(=O)c2cc(OC)c(OC)c(OC)c2)c2ccc(C)cc2)cc1

pIC50 [1]: 5.53
Structure (SMILES): COc1cc(C(=O)C(=Cc2ccccc2)c2ccc(C)cc2)cc(OC)c1OC

pIC50 [1]: 5.20
Structure (SMILES): COc1cc(C(=O)C(=Cc2ccccc2)c2ccccc2)cc(OC)c1OC

pIC50 [1]: 7.40
Structure (SMILES): COc1ccc(/C=C(/C(=O)c2cc(OC)c(OC)c(OC)c2)c2ccc(OC)cc2)cc1

pIC50 [1]: 6.43
pIC50 [2]: < 5.00
Structure (SMILES): COc1ccc(/C=C(/C(=O)c2cc(OC)c(OC)c(OC)c2)c2ccccc2O)cc1

pIC50 [1]: 7.70
Structure (SMILES): COc1ccc(/C=C(/C(=O)c2cc(OC)c(OC)c(OC)c2)c2ccccc2)cc1

pIC50 [1]: < 5.00
Structure (SMILES): COc1ccc(C=C(C(=O)c2cc(OC)c(OC)c(OC)c2)c2ccccc2)cc1[N+](=O)[O-]

The remaining lines, values behind:

Structure (SMILES): COc1ccc(C=C(C(=O)c2cc(OC)c(OC)c(OC)c2)c2ccc(C)cc2)cc1F
pIC50 [1]: 6.24
pIC50 [2]: 5.36

Structure (SMILES): COc1ccc(C=C(C(=O)c2cc(OC)c(OC)c(OC)c2)c2ccc(C)cc2)cc1[N+](=O)[O-]
pIC50 [1]: 5.61

Structure (SMILES): COc1ccc(/C=C(/C(=O)c2cc(OC)c(OC)c(OC)c2)c2ccccc2O)cc1O[Si](C)(C)C(C)(C)C
pIC50 [1]: 6.42
pIC50 [2]: < 5.00

Structure (SMILES): COc1ccc(/C=C\c2cc(OC)c(OC)c(OC)c2)cc1O [COMBRETASTATIN A4]
pIC50 [3]: 8.11
pIC50 [4]: 8.72
Activity [5]: 14%
Activity [6]: 23.3%
Activity [7]: 62.7%
pIC50 [8]: 8.51
pIC50 [9]: 8.64
pIC50 [10]: 8.85
Activity [11]: 92%
pIC50 [1]: 8.49
pIC50 [2]: 5.43

Structure (SMILES): COc1ccc(C(=Cc2ccc(OC)c([N+](=O)[O-])c2)C(=O)c2cc(OC)c(OC)c(OC)c2)cc1
pIC50 [1]: 5.58

Structure (SMILES): COc1ccc(/C=C(/C(=O)c2cc(OC)c(OC)c(OC)c2)c2ccc(OC)cc2OC)cc1
pIC50 [1]: 7.05

Structure (SMILES): COc1ccc(/C=C(/C(=O)c2cc(OC)c(OC)c(OC)c2)c2ccccc2O)cc1F
pIC50 [3]: 6.85
pIC50 [4]: 7.40
Activity [5]: 10.6%
Activity [6]: 43.6%
Activity [7]: 45.7%
pIC50 [8]: 6.28
pIC50 [9]: 7.22
pIC50 [1]: 7.22
pIC50 [2]: 5.14

Structure (SMILES): COc1ccc(/C=C(\C)C(=O)c2cc(OC)c(OC)c(OC)c2)cc1O
pIC50 [3]: 8.00
pIC50 [4]: 8.74
Activity [5]: 10.7%
Activity [6]: 32.8%
Activity [7]: 56.4%
pIC50 [8]: 7.59
pIC50 [9]: 7.96
pIC50 [1]: 8.36
pIC50 [2]: 5.48
pIC50 [12]: 6.34

Structure (SMILES): COc1cc2c(c(OC)c1OC)-c1ccc(OC)c(=O)cc1[C@@H](NC(C)=O)CC2 [COLCHICINE]
pIC50 [12]: 5.59

Structure (SMILES): COc1ccc(C(=Cc2ccc(OC)c(O)c2)C(=O)c2cc(OC)c(OC)c(OC)c2)cc1
pIC50 [3]: 6.17
pIC50 [4]: 8.00
Activity [5]: 10.8%
Activity [6]: 34.6%
Activity [7]: 54.6%
pIC50 [8]: 7.70
pIC50 [9]: 6.80
pIC50 [1]: 7.92
pIC50 [2]: 5.68

Structure (SMILES): COc1ccc(C(=Cc2ccc(OC)c(F)c2)C(=O)c2cc(OC)c(OC)c(OC)c2)cc1
pIC50 [1]: 6.35
pIC50 [2]: 5.38

Structure (SMILES): COc1ccc(C=C(C(=O)c2cc(OC)c(OC)c(OC)c2)c2ccc(C)cc2)cc1O
pIC50 [1]: 7.49
pIC50 [2]: 5.59

Structure (SMILES): COc1ccc(/C=C(/C(=O)c2cc(OC)c(OC)c(OC)c2)c2ccccc2O)cc1O
pIC50 [3]: 7.30
pIC50 [4]: 7.47
Activity [5]: 6.5%
Activity [6]: 18.1%
Activity [7]: 75.4%
pIC50 [8]: 7.55
pIC50 [9]: 7.44
pIC50 [1]: 7.31
pIC50 [2]: 5.26
